# Results reported in ChEMBL document CHEMBL3784952, “Design, discovery, modelling, synthesis, and biological evaluation of novel and small, low toxicity s-triazine derivatives as HIV-1 non-nucleoside reverse transcriptase inhibitors” (Bioorg Med Chem, 2016).
# Where “and” joins values, the source holds several entries; their conditions need not be identical. Equal entries are not always repeated. Calls of active or inactive are those of the source. The calls are words filed in the database; no cut-off is given here.
# Key:
# [1] = target: Human immunodeficiency virus type 1 reverse transcriptase (Human immunodeficiency virus 1, UniProt Q72547); assay: (§1) Inhibition of HIV1 reverse transcriptase using 234-nt long RNA/18-mer DNA oligonucleotide as template/primer preincubated for 15 mins followed by incubation with template/primer for 40 mins by liquid scintillation counting in presence of alpha[P33]-dCTP
# [2] = (§2) Cytotoxicity against human U2OS cells assessed as cell viability at 50 uM after 48 hrs relative to control; format: cell-based; conditions: U2OS cells, read-out: Activity
# Procedure, shortened: (§3)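 U2OS cells seeded at 3.5 × 10^3 on electrode plates; after 24 h compound added at a single concentration (final DMSO 0.5%) and impedance cell index followed for 48 h. Graded against DMSO-treated cells: >50% reduction toxic, 20-50% moderately toxic, ≤20% non-toxic.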
# [3] = tested on: Human immunodeficiency virus 1; assay: Antiviral activity against HIV1 virus-like particles harboring wild type reverse transcriptase infected in human U2OS cells assessed as remaining viral activity at 50 uM after 24 hrs by Renilla luciferase assay relative to control; format: functional
# Procedure, shortened: (§4)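 U2OS cells seeded 5 × 10^4 per well, infected next day with HIV-1 VLPs carrying wt or mutant RT at MOI 0.01 with polybrene 6 μg/mL plus compound; 1 h at 37 °C, washed, compound-containing media 24 h, then compound-free media 24 h. Lysate Gluc activity (Renilla luciferase reagent) normalised to protein.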
# [4] = Cytotoxicity against human U2OS cells assessed as reduction of cell viability after 48 hrs; format: cell-based
# Procedure, shortened: (§5)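 Impedance-based real-time viability: U2OS (3.5 × 10^3) or TZM-bl (8.5 × 10^3) cells seeded on electrode plates, compounds in DMSO added 24 h later (final DMSO 0.5%), cell index recorded over a further 48 h. CC50 = concentration lowering cell index by 50% relative to DMSO-only cells.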
# [5] = target: Human immunodeficiency virus type 1 reverse transcriptase (Human immunodeficiency virus 1) (UniProt Q72547); assay: (§6) Inhibition of recombinant HIV1 reverse transcriptase using 234-nt long RNA/18-mer DNA oligonucleotide as template/primer assessed as remaining activity at 50 uM preincubated for 15 mins followed by incubation with template/primer for 40 mins by liquid scintillation counting in presence of alpha[P33]-dCTP relative to control
# [6] = target: Human immunodeficiency virus type 1 reverse transcriptase (Human immunodeficiency virus 1) (UniProt Q72547); assay: as §6, with “200” for “50”
# [7] = tested on: Human immunodeficiency virus 1; assay: Antiviral activity against HIV1 virus-like particles harboring wild type reverse transcriptase infected in human U2OS cells after 24 hrs by Renilla luciferase assay; format: functional, organism-based; procedure, shortened: as §4
# [8] = Cytotoxicity against human TZM-bl cells assessed as reduction of cell viability after 48 hrs; format: cell-based; procedure, shortened: as §5
# [9] = (§7) Cytotoxicity against human U2OS cells assessed as cell viability at 5 uM after 48 hrs relative to control; format: cell-based; conditions: U2OS cells, read-out: Activity; procedure, shortened: as §3
# [10] = tested on: Human immunodeficiency virus 1; assay: Antiviral activity against HIV1 virus-like particles harboring wild type reverse transcriptase infected in human U2OS cells assessed as remaining viral activity at 5 uM after 24 hrs by Renilla luciferase assay relative to control; format: functional; procedure, shortened: as §4
# [11] = tested on: Human immunodeficiency virus 1; assay: Selectivity ratio of IC50 for HIV1 virus-like particles harboring reverse transcriptase K103N/Y181C double mutant to IC50 for HIV1 virus-like particles harboring wild type reverse transcriptase; format: functional
# [12] = tested on: Human immunodeficiency virus 1; assay: Antiviral activity against HIV1 virion infected in human TZM-bl cells after 48 hrs by firefly luciferase assay; format: functional, organism-based
# Procedure, shortened: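 TZM-bl cells (LTR-driven firefly luciferase), 5 × 10^4 per well, infected next day with ACH-2-derived HIV-1 stock (PMA-induced; 30 ng p24 per well) plus compound for 2 h at 37 °C; medium then replaced with compound-containing medium for 48 h.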
# [13] = tested on: Human immunodeficiency virus 1; assay: Antiviral activity against HIV1 virus-like particles harboring reverse transcriptase K103N mutant infected in human U2OS cells after 24 hrs by Renilla luciferase assay; format: functional, organism-based; procedure, shortened: as §4
# [14] = tested on: Human immunodeficiency virus 1; assay: Antiviral activity against HIV1 virus-like particles harboring reverse transcriptase K103N/Y181C double mutant infected in human U2OS cells after 24 hrs by Renilla luciferase assay; format: functional, organism-based; procedure, shortened: as §4
# [15] = tested on: Human immunodeficiency virus 1; assay: Antiviral activity against HIV1 virus-like particles harboring reverse transcriptase Y181C mutant infected in human U2OS cells after 24 hrs by Renilla luciferase assay; format: functional, organism-based; procedure, shortened: as §4
# [16] = tested on: Human immunodeficiency virus 1; assay: Potency index, ratio of nevirapine IC50 to compound IC50 for HIV1 virus-like particles infected in human U2OS cells; format: functional
# [17] = tested on: U2OS; assay: as §2; format: cell-based; conditions: u2os, 48 h, 50 µM; procedure, shortened: as §3
# [18] = tested on: U2OS; assay: as §7; format: cell-based; conditions: u2os, 48 h, 5 µM; procedure, shortened: as §3
# [19] = target: Human immunodeficiency virus type 1 reverse transcriptase (Human immunodeficiency virus 1) (UniProt Q72547); assay: as §1
# [20] = Selectivity index, ratio of CC50 for human U2OS cells to IC50 for HIV1 virus-like particles infected in U2OS cells; format: functional
# [21] = Selectivity index, ratio of CC50 for human TZM-bl cells to IC50 for HIV1 virion […]; format: functional
# [22] = Human immunodeficiency virus 1, U2OS, 24 h, read-out: IC50
# [23] = Human immunodeficiency virus 1, TZM-bl, 48 h, read-out: IC50
SMILES,IC50 ([1]; read-out: IC50),"viability at 48 h, 50 µM [2]",Activity [3],CC50 at 48 h [4],Activity [5],Activity [6],"IC50 [7, 22]",other results
O=C1NC(=S)N(CCC2=CCCCC2)C(=O)/C1=C\NCCO,> 200 µM,98%,54%,> 50 µM,92%,78%,> 50 µM,–
Cc1ccc(Nc2nc(NCC3CCCO3)nc(NCC3CCCO3)n2)cc1 (stereo not drawn),–,–,–,> 50 µM,–,–,–,CC50 at 48 h [8]: > 50 µM; IC50 ([7]; u2os): Not Active
Cc1ccccc1Nc1nc(N)nc(CN(C)Cc2ccc(F)cc2)n1,> 200 µM,84%,53%,> 50 µM,103%,89%,> 50 µM,"viability at 48 h, 5 µM [9]: 96%; Activity [10]: 151%"
Cc1ccc(Nc2nc(COc3ccc(Cl)cc3)nc(=N)[nH]2)cc1,> 200 µM,76%,82%,> 50 µM,79%,86%,> 50 µM,"viability at 48 h, 5 µM [9]: 93%; Activity [10]: 125%"
CCCn1c(NCCN(CC)CC)nc2c1c(=O)[nH]c(=O)n2C,> 200 µM,101%,128%,> 50 µM,89%,103%,> 50 µM,–
Cc1ccc2[nH]c(=O)c(CN(CCCO)C(=S)NC[C@@H]3CCCO3)cc2c1,> 200 µM,108%,68%,> 50 µM,98%,108%,> 50 µM,–
Nc1nc(COC(=O)c2c[nH]c3ccccc23)nc(Cc2ccc(F)cc2)n1,> 200 µM,101%,118%,> 50 µM,86%,87%,> 50 µM,–
Nc1c(NCCO)cc(Nc2ccccc2)c2c1C(=O)c1ccccc1C2=O,> 200 µM,42%,–,> 5 µM,90%,66%,> 5 µM,"viability at 48 h, 5 µM [9]: 99%; Activity [10]: 111%"
"Cc1ccc(Nc2nc(NCC3CCCO3)nc(Nc3ccc(C)cc3)n2)cc1 (single isomer, unassigned; isomer 1)",–,–,–,–,–,–,–,"IC50 ([7]; u2os, read-out: IC50): 18.2 µM"
Cc1ccc(Nc2nc(NCC3CCCO3)nc(Nc3ccc(C)cc3)n2)cc1 (stereo in doubt; 8(n.p)) [listing 1 of 2 here],–,–,–,–,59%,53%,–,–
CCOC(=O)c1[nH]c2ccc(F)cc2c1NC(=O)NC1CCCCC1,> 50 µM,103%,84%,> 50 µM,81%,42%,> 50 µM,–
Cc1ccc(Nc2nc(O)nc(Nc3ccc(C)cc3)n2)cc1,55.1 µM,–,–,> 12.5 µM,–,–,0.067 µM,"CC50 at 48 h [8]: > 12.5 µM; Ratio IC50 [11]: >100; IC50 [12, 23]: 0.16 µM; Activity [13]: inactive; IC50 ([14]; Human immunodeficiency virus 1, U2OS): 8 µM; Activity [15]: inactive"
Cc1ccc(Nc2nc(NCC3CCCO3)nc(Nc3ccc(C)cc3)n2)cc1 (stereo in doubt; 8),–,–,–,> 50 µM,–,–,–,"Ratio IC50 [16]: 10; IC50 [1]: Not Active; IC50 ([12]; tzm-bl): Not Active; IC50 ([7]; u2os, read-out: IC50): 16 µM"
Cc1ccnc2c1NC(=O)c1cccnc1N2C1CC1 [NEVIRAPINE],–,–,–,> 100 µM,13.7%,9%,–,"CC50 at 48 h [8]: > 100 µM; Activity [17]: Non-toxic; IC50 [12, 23]: 0.026 µM; Activity [18]: Non-toxic; Activity [10]: 0.5%"
"Cc1ccc(Nc2nc(NCC3CCCO3)nc(Nc3ccc(C)cc3)n2)cc1 (single isomer, unassigned; isomer 2)",–,–,–,–,–,–,–,"CC50 at 48 h [8]: > 50 µM; IC50 ([7]; u2os, read-out: IC50): 32 µM"
COc1ccc(Nc2nc(Nc3ccc(OC)cc3)nc(NC3CCCC3)n2)cc1,> 200 µM,67%,30%,> 50 µM,94%,98%,> 5 µM,"viability at 48 h, 5 µM [9]: 87%; Activity [10]: 94%"
Cc1ccc(Nc2nc(NCC3CCCO3)nc(Nc3ccc(C)cc3)n2)cc1 (stereo in doubt; 8(n.p)) [listing 2 of 2 here],106 µM,66%,5.2%,–,–,–,–,"viability at 48 h, 5 µM [9]: 90%; Activity [10]: 20%; IC50 ([7]; u2os, read-out: IC50): 0.33 µM"
c1coc(CNc2nc(NCc3ccco3)c3nc(NCc4ccco4)[nH]c3n2)c1,> 200 µM,116%,104%,> 50 µM,92%,102%,> 50 µM,–
Cc1ccc(Nc2nc(N)nc(Nc3ccc(C)cc3)n2)cc1,116 µM,–,–,42.2 µM,–,–,2.5 µM,"CC50 at 48 h [8]: 57 µM; inhibition [19]: Dose-dependent effect; Ratio CC50/IC50 [20]: 17; IC50 [12, 23]: 5.6 µM; Activity [13]: inactive; Activity [14]: inactive; Ratio CC50/IC50 [21]: 10; Activity [15]: inactive"
CNc1nc(Nc2ccc(C)cc2)nc(Nc2ccc(C)cc2)n1,> 200 µM,46%,–,> 5 µM,85% and 86%,79% and 82%,> 5 µM,"Activity [17]: 40%; Activity [18]: 91%; viability at 48 h, 5 µM [9]: 96%; Activity [10]: 84% and 80%"
Cc1ccc(Nc2nc(Nc3ccc(C)cc3)nc(Nc3ccc(C)cc3)n2)cc1,–,–,–,> 50 µM,–,–,–,CC50 at 48 h [8]: > 50 µM; IC50 ([7]; u2os): Not Active
Cc1ccc(Nc2nc(N)nc(COC(=O)c3cnc4ccccc4n3)n2)cc1,> 200 µM,103%,75%,> 50 µM,82%,54%,> 50 µM,–
Cc1c(CCC(=O)NCC(=O)NCC(=O)O)c(=O)oc2c(C)c(O)ccc12,> 200 µM,99%,94%,> 50 µM,92%,93%,> 50 µM,–
Cc1ccccc1Nc1nc(Cn2ccc(C(F)(F)F)cc2=O)nc(=N)[nH]1,> 200 µM,105%,101%,> 50 µM,88%,89%,> 50 µM,–
